This note sets out measurements from ChEMBL document CHEMBL1157613, “Salicylic acid based small molecule inhibitor for the oncogenic Src homology-2 domain containing protein tyrosine phosphatase-2 (SHP2)” (J Med Chem, 2010).

Molecules are shown by their SMILES. Active and inactive are the calls of the source. The rule behind the calls is not given here.

The target in the first assay is T1, Tyrosine-protein phosphatase non-receptor type 11 (Homo sapiens, UniProt Q06124).
T1 sequence (Q06124 whole entry): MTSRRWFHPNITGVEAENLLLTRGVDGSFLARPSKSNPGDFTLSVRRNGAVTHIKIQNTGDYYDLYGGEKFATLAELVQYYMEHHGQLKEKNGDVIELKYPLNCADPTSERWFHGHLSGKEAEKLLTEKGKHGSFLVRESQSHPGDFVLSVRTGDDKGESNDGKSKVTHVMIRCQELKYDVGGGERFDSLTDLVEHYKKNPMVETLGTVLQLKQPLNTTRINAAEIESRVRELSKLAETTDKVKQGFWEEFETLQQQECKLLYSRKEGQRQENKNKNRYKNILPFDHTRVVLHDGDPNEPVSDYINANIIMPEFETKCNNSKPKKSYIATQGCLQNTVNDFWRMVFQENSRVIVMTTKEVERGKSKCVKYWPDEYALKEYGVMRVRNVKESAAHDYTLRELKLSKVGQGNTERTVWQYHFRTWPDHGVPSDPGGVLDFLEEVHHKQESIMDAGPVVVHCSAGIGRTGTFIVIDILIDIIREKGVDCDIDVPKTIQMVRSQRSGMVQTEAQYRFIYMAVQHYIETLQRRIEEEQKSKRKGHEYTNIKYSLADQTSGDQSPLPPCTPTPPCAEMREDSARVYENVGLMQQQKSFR
As to the kind of experiment: Inhibition of SHP2 […] expressed in Escherichia coli BL21 (DE3) assessed as inhibition of p-nitrophenyl phosphate hydrolysis at pH 7 by spectrophotometry.
`Cn1c(-c2ccccc2)c(-c2cn(CCCC(=O)Nc3ccc(-c4ccccc4)cc3)nn2)c2cc(C(=O)O)c(O)cc21`: the IC50 amounted to 12 µM.
Regarding `Cn1c(-c2ccccc2)c(-c2cn(CC(=O)Nc3ccc(N4CCOCC4)cc3)nn2)c2cc(C(=O)O)c(O)cc21`, the IC50 is 7.8 µM.
The same measure, in the same setting: then `Cn1c(-c2ccccc2)c(-c2cn(CC(=O)Nc3nc4ccccc4s3)nn2)c2cc(C(=O)O)c(O)cc21`, with 9.1 µM; and `Cn1c(-c2ccccc2)c(-c2cn(CC(=O)NC3c4ccccc4-c4ccccc43)nn2)c2cc(C(=O)O)c(O)cc21`, with 10.4 µM.
On to `C#Cc1c(-c2ccccc2)n(C)c2cc(O)c(C(=O)O)cc12`, for which the IC50 amounted to 212 µM.
Regarding `Cn1c(-c2ccccc2)c(-c2cn(CC(=O)Nc3ccc(-c4ccccc4)cc3)nn2)c2cc(C(=O)O)c(O)cc21`, the IC50 was found to be 9.3 µM.
On to `Cn1c(-c2ccccc2)c(-c2cn(CCC(=O)Nc3ccccc3)nn2)c2cc(C(=O)O)c(O)cc21`, for which the IC50 amounted to 86 µM.
Turning to `Cn1c(-c2ccccc2)c(-c2cn(CCCCC(=O)N3c4ccccc4Sc4ccccc43)nn2)c2cc(C(=O)O)c(O)cc21`, the IC50 was determined as 8 µM.

Another assay concerns the target T2, Tyrosine-protein phosphatase non-receptor type 11 (Homo sapiens) (UniProt Q06124).
T2 sequence (whole entry): T1 sequence (Q06124 whole entry)
As to the kind of experiment: Inhibition of SHP2-dependent ERK1/2 activation in EGF-stimulated HEK293 cells assessed as phosphorylated ERK1/2 level at 20 uM treated for 3 hrs before EGF challenge measured after 60 mins of EGF stimulation by immunoblot analysis. Format: cell-based. The method in brief: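 HEK293 cells in DMEM with 10% FCS, 4 × 10^5 per well, grown 24 h. They were serum-deprived 16 h, given vehicle or compound at 0-20 μM for 3 h, then stimulated with EGF 2 ng/mL for 60 min. Lysates (30 μg) were run on 10% SDS-PAGE and immunoblotted for phospho-ERK1/2, normalised to total ERK1/2.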
Background: In western blotting, separated proteins are transferred to a membrane and probed.
`Cn1c(-c2ccccc2)c(-c2cn(CCC(=O)Nc3ccccc3)nn2)c2cc(C(=O)O)c(O)cc21`: the inhibition entry is “inactive”.

For orientation: IC50 means the midpoint of a concentration-inhibition curve.
